Converted amounts (≈) assume the structure as drawn.
Experiments:
Assay type in all cases: functional
[1] = test system: Aspergillus flavus; test: Antifungal activity against Aspergillus flavus
Summary of the method: (§1)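 MIC determined in 96-well plates. 1-mm diameter mycelial pieces were incubated in Czapek Dox minimal medium across a range of compound concentrations, and the MIC was read from mycelial growth.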

[2] = test system: Alternaria brassicae; test: Antifungal activity against Alternaria brassicae; summary of the method: as §1
[3] = test system: Alternaria brassicicola; test: Antifungal activity against Alternaria brassicola; summary of the method: as §1
[4] = test system: Fusarium oxysporum; test: Antifungal activity against Fusarium oxysporum; summary of the method: as §1
[5] = test system: Simplicillium lamellicola; test: Antifungal activity against Verticillium lamellicola; summary of the method: as §1
[6] = test system: Radish; test: Effect on growth of Raphanus sativus assessed as length of hypocotyl at 50 ug/mL by seed germination assay

Structure (SMILES)	MIC [1]	MIC [2]	MIC [3]	MIC [4]	MIC [5]	Activity [6]
CO/C=C(/C(=O)OC)c1cc(Cl)ccc1Cn1cc(-c2ccccc2)nn1	> 1500 µg/mL	1000 µg/mL (≈ 2610 µM)	1000 µg/mL (≈ 2610 µM)	1000 µg/mL (≈ 2610 µM)	1500 µg/mL (≈ 3910 µM)	18.8 mm
CO/C=C(/C(=O)OC)c1cc(Cl)ccc1Cn1cc(-c2ccccc2C=O)nn1	1500 µg/mL (≈ 3640 µM)	1000 µg/mL (≈ 2430 µM)	1000 µg/mL (≈ 2430 µM)	1000 µg/mL (≈ 2430 µM)	1000 µg/mL (≈ 2430 µM)	25 mm
CO/C=C(/C(=O)OC)c1cc(Cl)ccc1Cn1cc(C2=CCCCC2)nn1	> 1500 µg/mL	1000 µg/mL (≈ 2580 µM)	1000 µg/mL (≈ 2580 µM)	1500 µg/mL (≈ 3870 µM)	1500 µg/mL (≈ 3870 µM)	14 mm
CO/C=C(/C(=O)OC)c1ccccc1Oc1cc(Oc2ccccc2C#N)ncn1 [AZOXYSTROBIN]	–	–	–	–	–	2 mm

Further compounds by falling MIC [1], results first:

MIC [1]	MIC [2]	MIC [3]	MIC [4]	MIC [5]	Structure (SMILES)	Activity [6]
500 µg/mL (≈ 1080 µM)	400 µg/mL (≈ 866 µM)	500 µg/mL (≈ 1080 µM)	500 µg/mL (≈ 1080 µM)	500 µg/mL (≈ 1080 µM)	CO/C=C(/C(=O)OC)c1cc(Cl)ccc1Cn1cc(S(=O)(=O)c2ccc(C)cc2)nn1	30.7 mm
4 µg/mL (≈ 22.2 µM)	4 µg/mL (≈ 22.2 µM)	4 µg/mL (≈ 22.2 µM)	4 µg/mL (≈ 22.2 µM)	4 µg/mL (≈ 22.2 µM)	C#CS(=O)(=O)c1ccc(C)cc1	56.2 mm
